Assay results: ChEMBL document CHEMBL2169863, “Discovery, structure-activity relationship, and biological evaluation of noninhibitory small molecule chaperones of glucocerebrosidase” (J Med Chem, 2012)
Positions count from the first letter of the chain named. Calls of active or inactive are those of the source. Unless noted, no cut-off for these calls is given here.

Assays:
[1] = molecular target: Lysosomal alpha-glucosidase (Homo sapiens) (UniProt P10253); experiment: Activation of alpha-glucosidase using 4-MU-alpha-glucose as substrate
Caco-2 = experiment: Efflux ratio of apparent permeability from basal to apical to apical to basal side of human Caco2 cells after 2 hrs; type: ADME, cell-based; settings: caco-2, 2 h
How it was run: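 Caco-2 monolayers were grown 3 weeks, with integrity checked by Lucifer yellow. Compound was added apically (pH 6.5 HBSS/HEPES/glucose buffer) or basolaterally (pH 7.4) and incubated 2 h. Transfer was quantified by LC−MS/MS and expressed as P_app. Efflux ratio is P_app B→A over A→B.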

[2] = Cytotoxicity against human dermal fibroblasts expressing GCase N370S/N370S mutant at 5 uM after 6 days; type: cell-based; settings: fibroblast, 144 h
How it was run: (§1)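 Fibroblasts of the stated genotype were seeded at 5000 cells/well. After 1 day they were switched to OPTI-MEM with 5% FBS and treated 6 days with compound. Viability was read by CellTiter-Glo luminescence on a parallel plate.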

[3] = Cytotoxicity against human dermal fibroblasts expressing GCase L444P/L444P mutant at 5 uM after 6 days; type: cell-based; settings: fibroblast, 144 h; how it was run: as §1
[4] = Cytotoxicity against human dermal fibroblasts isolated from Gcase N370S carrier at 5 uM after 6 days; type: cell-based; settings: fibroblast, 144 h; how it was run: as §1
Liver [5] = experiment: Ratio of AUClast in liver to AUClast in plasma in C57BL/6 mouse at 50 mg/kg, ip; type: ADME, organism-based; design: dose 50 mg/kg, route intraperitoneal; settings: other tissue
How it was run: (§2)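 Male C57BL/6 mice, 18−26 g, given a single ip dose of 50 mpk in 20% PEG 400 + 80% (20% HP-β-CD). Plasma, brain and liver were sampled, and brain and liver were homogenized in 3 volumes of PBS pH 7.4 (dilution factor 4). Analysis was by LC−MS/MS. Mean profiles N = 3.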

Liver [6] = experiment: AUC (infinity) in C57BL/6 mouse liver at 50 mg/kg, ip; type: ADME, organism-based; design: time infinity, dose 50 mg/kg, route intraperitoneal; settings: in vivo; how it was run: as §2
Liver [7] = experiment: Half life in C57BL/6 mouse liver at 50 mg/kg, ip; type: ADME, organism-based; design: dose 50 mg/kg, route intraperitoneal; settings: in vivo; how it was run: as §2
Liver [8] = experiment: AUClast in C57BL/6 mouse liver at 50 mg/kg, ip; type: ADME, organism-based; design: time 0 - last, dose 50 mg/kg, route intraperitoneal; settings: in vivo; how it was run: as §2
Liver [9] = experiment: Cmax in C57BL/6 mouse liver at 50 mg/kg, ip; type: ADME, organism-based; design: dose 50 mg/kg, route intraperitoneal; settings: in vivo; how it was run: as §2
Brain [10] = experiment: AUClast in C57BL/6 mouse brain at 50 mg/kg, ip; type: ADME, organism-based; design: dose 50 mg/kg, route intraperitoneal, time 0 - last; settings: in vivo; how it was run: as §2
Brain [11] = experiment: Tmax in C57BL/6 mouse brain at 50 mg/kg, ip; type: ADME, organism-based; design: dose 50 mg/kg, route intraperitoneal; settings: in vivo; how it was run: as §2
Plasma [12] = experiment: AUC (infinity) in C57BL/6 mouse plasma at 50 mg/kg, ip; type: ADME, organism-based; design: time infinity, dose 50 mg/kg, route intraperitoneal; settings: in vivo; how it was run: as §2
Plasma [13] = experiment: Half life in C57BL/6 mouse plasma at 50 mg/kg, ip; type: ADME, organism-based; design: dose 50 mg/kg, route intraperitoneal; settings: in vivo; how it was run: as §2
Plasma [14] = experiment: AUClast in C57BL/6 mouse plasma at 50 mg/kg, ip; type: ADME, organism-based; design: time 0 - last, dose 50 mg/kg, route intraperitoneal; settings: in vivo; how it was run: as §2
Plasma [15] = experiment: Cmax in C57BL/6 mouse plasma at 50 mg/kg, ip; type: ADME, organism-based; design: dose 50 mg/kg, route intraperitoneal; settings: in vivo; how it was run: as §2
Plasma [16] = experiment: Tmax in C57BL/6 mouse plasma at 50 mg/kg, ip; type: ADME, organism-based; design: dose 50 mg/kg, route intraperitoneal; settings: in vivo; how it was run: as §2
[17] = molecular target: T1, Lysosomal acid glucosylceramidase (Homo sapiens) (UniProt P04062); experiment: (§3) Binding affinity to NT-647 labeled glucocerebrosidase by microscale thermophoretic analysis
T1 sequence (whole entry): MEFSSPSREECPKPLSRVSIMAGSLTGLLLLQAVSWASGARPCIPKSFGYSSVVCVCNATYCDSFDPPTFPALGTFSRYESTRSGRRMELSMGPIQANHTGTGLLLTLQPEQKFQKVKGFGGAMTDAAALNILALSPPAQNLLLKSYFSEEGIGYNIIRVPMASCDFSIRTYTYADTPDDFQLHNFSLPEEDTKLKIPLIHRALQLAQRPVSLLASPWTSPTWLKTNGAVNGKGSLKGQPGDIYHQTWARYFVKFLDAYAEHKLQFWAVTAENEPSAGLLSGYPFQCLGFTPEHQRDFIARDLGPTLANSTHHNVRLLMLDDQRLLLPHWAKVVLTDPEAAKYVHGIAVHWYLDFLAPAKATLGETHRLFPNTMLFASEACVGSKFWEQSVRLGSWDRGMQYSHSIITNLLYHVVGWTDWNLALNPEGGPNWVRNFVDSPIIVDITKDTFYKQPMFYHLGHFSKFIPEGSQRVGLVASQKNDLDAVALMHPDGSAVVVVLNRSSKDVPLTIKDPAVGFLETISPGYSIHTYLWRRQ
How it was run: (§4)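 NT-647-labeled glucocerebrosidase at ~20 nM in 50 mM phosphate pH 7.2, 0.05% Tween-20. It was mixed 1:1 with a 16-point DMSO dilution series and incubated 15 min at room temperature before capillary microscale thermophoresis. Apparent K_d was taken from the dose-dependent fluorescence change.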

[18] = molecular target: T2, Lysosomal acid glucosylceramidase (Homo sapiens, UniProt P04062); experiment: as §3; settings: read-out: Kd(app); how it was run: as §4
T2 sequence (P04062 whole entry): T1 sequence (whole entry)

[19] = system: T3, Lysosomal acid glucosylceramidase (Homo sapiens), P04062 [N409S]; experiment: Activation of Glucocerebrosidase N370S/N370S mutant translocation to lysosome in Gaucher patient dermal fibroblasts at 5 uM incubated for 6 days by LAMP2 colocalization-based laser scanning confocal microscopic analysis relative to vehicle-treated control
T3 sequence (whole entry): T1 sequence (whole entry) with N409S
How it was run: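 N370S/N370S Gaucher dermal fibroblasts were treated 6 days at 1, 5 or 25 μM, with DMSO vehicle control. Cells were fixed in 3% paraformaldehyde, permeabilized with Triton-X and stained with anti-GCase R386 (Alexa555), anti-LAMP-2 (Alexa488) and DAPI. Confocal imaging used constant laser settings, scoring GCase/LAMP-2 colocalization.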

[20] = molecular target: T1, Lysosomal acid glucosylceramidase (Homo sapiens); experiment: Activation of wild type glucocerebrosidase translocation to lysosome in human dermal fibroblast incubated for 6 days by LAMP2 colocalization-based laser scanning confocal microscopic analysis relative to vehicle-treated control
Homo sapiens = species on record: Homo sapiens; experiment: Activation of Glucocerebrosidase N370S/N370S mutant translocation to lysosome in Gaucher patient dermal fibroblasts at 5 uM incubated for 6 days by LAMP2 co-localization-based laser scanning confocal microscopic analysis relative to vehicle-treated control

C#Cc1ccc(NC(=O)c2cnn3c(C)cc(C)nc23)cc1
Activity [1]: inactive | Ratio (Caco-2): 0.3 | Activity [2]: Non-toxic | Activity [3]: Non-toxic | Activity [4]: Non-toxic | Ratio AUC (Liver [5]): 12512% | AUC (Liver [6]): 105000 ng·h/mL | t1/2 (Liver [7]): 28.9 h | AUClast (Liver [8]): 54300 ng·h/mL | Cmax (Liver [9]): 17.3 µM | AUClast (Brain [10]): 1260 ng·h/mL | Tmax (Brain [11]): 0.25 h | AUC (Plasma [12]): 474 ng·h/mL | t1/2 (Plasma [13]): 19.3 h | AUClast (Plasma [14]): 434 ng·h/mL | Cmax (Plasma [15]): 1.03 µM | Tmax (Plasma [16]): 0.25 h | Activity [17]: Dose-dependent effect | Kd [18]: 9 µM | Activity [19]: Active | Activity [20]: Active | Activity (Homo sapiens): Active
